ChEMBL document CHEMBL1140068, “Computer based design, synthesis and biological evaluation of novel indole derivatives as HCV NS3-4A serine protease inhibitors” (Bioorg Med Chem, 2008)
≈ marks a conversion by molar mass, not a printed value.

Experiments:
Hepacivirus hominis [1] = assay: Inhibition of HCV NS3 protease at 100 ug/ml
In short: (§1)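 Competitive displacement binding assay against HCV NS3-4A protease using the fluorogenic peptide substrate Ac-Asp-Glu-Asp(EDANS)-Glu-Glu-Abu-ψ. Fluorescence intensity was read, and percent inhibition was calculated from it.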

Hepacivirus hominis [2] = assay: Inhibition of HCV NS3 protease at 50 ug/ml; in short: as §1
[3] = Inhibition of HCV NS3 protease; set-up: species or system Hepacivirus hominis; in short: as §1
Hepacivirus hominis [4] = assay: Inhibition of HCV NS3 protease at 10 ug/ml; in short: as §1

| SMILES | inhibition (Hepacivirus hominis [1]) | inhibition (Hepacivirus hominis [2]) | IC50 [3] | inhibition (Hepacivirus hominis [4]) |
| --- | --- | --- | --- | --- |
| COc1ccc2[nH]cc(C(CC(=O)CCC(=O)N[C@@H](Cc3c[nH]c4ccccc34)C(=O)O)c3ccc(C(F)(F)F)cc3)c2c1 (mixture of isomers) | 76.9% | 51.2% | 47.9 µg/mL |  |
| COc1ccc(C(CC(=O)CCC(=O)N[C@@H](Cc2ccc(O)cc2)C(=O)O)c2c[nH]c3ccc(OC)cc23)cc1 (mixture of isomers) | 78.8% | 69.9% | 27.2 µg/mL | 29.6% |
| COc1ccc2[nH]cc(C(CC(=O)CCC(=O)N[C@@H](Cc3ccccc3)C(=O)O)c3ccc(C(F)(F)F)cc3)c2c1 (mixture of isomers) | 84.9% | 67.2% | 13 µg/mL | 48.5% |
| COc1ccc(C(CC(=O)CCC(=O)N[C@@H](Cc2c[nH]c3ccccc23)C(=O)O)c2c[nH]c3ccc(Br)cc23)cc1 (mixture of isomers) | 72.6% | 54.8% | 44.1 µg/mL |  |
| COc1ccc(C(CC(=O)CCC(=O)N[C@@H](Cc2ccc(O)cc2)C(=O)O)c2c[nH]c3ccc(Br)cc23)cc1 (mixture of isomers) | 68.7% | 41.5% | 63.3 µg/mL |  |

Results, then the molecule that gave them:

| inhibition (Hepacivirus hominis [1]) | inhibition (Hepacivirus hominis [2]) | IC50 [3] | inhibition (Hepacivirus hominis [4]) | SMILES |
| --- | --- | --- | --- | --- |
| 82.9% | 54% | 39.2 µg/mL (≈ 62.1 µM) | 19.1% | O=C(CCC(=O)N[C@@H](Cc1ccc(O)cc1)C(=O)O)CC(c1ccc(C(F)(F)F)cc1)c1c[nH]c2ccc(Br)cc12 (stereo partly specified) |
|  |  | 36.5 µg/mL (≈ 69 µM) |  | COc1ccc([C@@H](CC(=O)CCC(=O)N[C@@H](Cc2ccccc2)C(=O)O)c2c[nH]c3ccc(OC)cc23)cc1 |
| 67.4% | 54.4% | 44.8 µg/mL |  | COc1ccc(C(CC(=O)CCC(=O)N[C@@H](Cc2c[nH]c3ccccc23)C(=O)O)c2c[nH]c3ccc(OC)cc23)cc1 (mixture of isomers) |
| 85.7% | 84.4% | 15 µg/mL | 43.7% | COc1ccc(C(CC(=O)CCC(=O)N[C@@H](Cc2ccccc2)C(=O)O)c2c[nH]c3ccc(OC)cc23)cc1 (mixture of isomers) |
| 84.3% | 57.1% | 39 µg/mL | 35.2% | COc1ccc2[nH]cc(C(CC(=O)CCC(=O)N[C@@H](Cc3ccc(O)cc3)C(=O)O)c3ccc(C(F)(F)F)cc3)c2c1 (mixture of isomers) |
| 77.6% | 62.5% | 30.5 µg/mL | 23.5% | COc1ccc2[nH]cc(C(CC(=O)CCC(=O)N[C@@H](Cc3c[nH]cn3)C(=O)O)c3ccc(C(F)(F)F)cc3)c2c1 (mixture of isomers) |
| 75.7% | 59.2% | 31 µg/mL | 22.4% | COc1ccc(C(CC(=O)CCC(=O)N[C@@H](Cc2c[nH]cn2)C(=O)O)c2c[nH]c3ccc(OC)cc23)cc1 (mixture of isomers) |
